High-throughput results deposited in PubChem BioAssay by Broad Institute.
T cruzi intra = inhibitors of intracellular Trypanosoma cruzi; intracellular Trypanosoma cruzi in host cells, plate reader; activity score (inhibition), % at 5.01 µM; 4.9% of 22,000 active; in the data active means activity score above about 55%;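 further: parasites and compound incubated about four days before reading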
A1 apoptosis 2 = A1 inhibition read as caspase activation; MEF A1-2A-BIM cells, caspase-Glo luminescence, 3 h; percent of clofoctol response, DMSO zero; caspase activation, % (test concentration not listed); 24,000 tested, under 10 active; AID 2465; in the data active means caspase activation above about 5.9%
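Material: A1-2A-BIM-expressing MEF cells. Buffer or medium: RPMI-1640 plus 10% FBS. Incubation: cells settled overnight, compound exposure 3 h at 37 °C, 5% CO2. Signal: Caspase-Glo 3/7 luminescence, 1 h at room temperature.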
INS-1E ATP HTS = INS-1E beta cell protection from cytokine death; INS-1E cytokine-induced death, ATP luminescence, 48 h; normalised: neutral wells 0, positive control 100; protection from cytokine-induced ATP loss, % at 10 µM; 0.1% of 20,000 active; AID 488910;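 active means mean replicate protection from cytokine-induced ATP loss at least 50% and at least 75% of replicates each reaching 50%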
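Test system: INS-1E rat cells | Quantity: 8000 cells per well | Medium: Phenol-red-free RPMI with 5% fetal bovine serum | Reagent: Cytokine cocktail of IFN-γ, TNF-α and IL-1β | Doses: One compound concentration, pin transfer | Timing: 48 h co-treatment, 10 min post-lysis read | Technique: Luminescent ATP assay (CellTiter-Glo)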
Numbers stand for hits; i = inactive; nt = no result shown. Only a selection was taken, and hits are over-represented in it overall.

SMILES | T cruzi intra | A1 apoptosis 2 | INS-1E ATP HTS
CC1(C)COC(CCC/C=N/NC(=O)CCCCCCC(=O)NO)OC1 | nt | i | nt
C[C@H]1CN([C@@H](C)CO)C(=O)c2cc(NC(=O)Cc3cn(C)c4ccccc34)ccc2O[C@@H]1CN(C)Cc1ccc(-c2ccccc2)cc1 | 75 | i | i
Cc1noc(C)c1S(=O)(=O)Nc1ccc2c(c1)CC(=O)N([C@@H](C)CO)C[C@@H](C)[C@H](CN(C)Cc1ccccc1)O2 | nt | i | nt
C[C@@H]1CN([C@@H](C)CO)C(=O)c2cc(NC(=O)Nc3ccc4c(c3)OCO4)ccc2O[C@@H](C)CCCCO[C@H]1CN(C)Cc1ccc(C(F)(F)F)cc1 | nt | i | nt
CC(/C=C/C(=O)NO)=C\c1ccccc1OCc1cn(CCNC(=O)Nc2ccccc2)nn1 | nt | i | nt
C[C@@H]1CCCCO[C@H](CN(C)C(=O)Nc2ccccc2)[C@@H](C)CN([C@H](C)CO)C(=O)c2cc(NC(=O)Nc3ccc(C(F)(F)F)cc3)ccc2O1 | 70 | nt | i
C[C@H](CO)N1C[C@H](C)[C@H](CN(C)CC2CCCCC2)Oc2c(NC(=O)Nc3ccc(C(F)(F)F)cc3)cccc2C1=O | 56 | i | i
CCO[C@H]1OC(C(=O)NC2CC2)=C[C@@H](C(C)(C)C)[C@@H]1CCCO | nt | i | nt
C[C@H]1CN([C@@H](C)CO)C(=O)Cc2cc(NC(=O)Nc3ccc(F)cc3)ccc2O[C@H]1CN(C)Cc1ccc(Cl)c(Cl)c1 | 64.0 | i | i
COC(=O)CCCCCCC(=O)N/N=C/c1cc(OC)c(OC)cc1[N+](=O)[O-] | i | i | i
C[C@H](CO)N1C[C@H](C)[C@@H](CN(C)Cc2ccc3c(c2)OCO3)Oc2ccc(N(C)C)cc2CC1=O | nt | i | nt
C[C@@H]1CN([C@H](C)CO)C(=O)c2cccc(NC(=O)c3ccc(-c4nccs4)cc3)c2O[C@H]1CN(C)Cc1ccc(-c2ccccc2)cc1 | i | nt | i
C[C@@H]1CN([C@H](C)CO)C(=O)c2cccc(NC(=O)Nc3ccc4c(c3)OCO4)c2O[C@H]1CN(C)Cc1ccc(Oc2ccccc2)cc1 | i | i | i
C[C@H]1CN([C@@H](C)CO)C(=O)c2cccc(NC(=O)Nc3ccc(C(F)(F)F)cc3)c2O[C@H]1CN(C)C(=O)Nc1ccc(F)cc1 | 60 | i | i
C[C@@H]1CN([C@H](C)CO)C(=O)c2cccc(NC(=O)Nc3ccccc3)c2O[C@H]1CN(C)Cc1ccc(Oc2ccccc2)cc1 | i | i | i
C[C@@H]1CN([C@@H](C)CO)C(=O)c2cccc(NC(=O)CCCCCC(=O)Nc3ccccc3N)c2O[C@H]1CN(C)Cc1ccc(-c2ccccc2)cc1 | nt | i | nt
C=CCNC(=O)[C@H]1[C@@H]2C(=O)O[C@@H](c3ccccc3)[C@@H](c3ccccc3)N2[C@@H](c2ccc(O)cc2)[C@]12C(=O)N(C(=O)OCCOC)c1ccccc12 | nt | i | nt
COC(=O)C(CC#Cc1ccc2c(c1)[C@]1(C(=O)N2)[C@H](C(=O)NC[C@H](O)c2ccccc2)[C@H]2C(=O)O[C@H](c3ccccc3)[C@H](c3ccccc3)N2[C@@H]1c1ccc(O)cc1)C(=O)OC | nt | i | nt
C[C@@H]1CN([C@H](C)CO)C(=O)c2cccc(NS(=O)(=O)c3ccccc3)c2O[C@@H]1CN(C)Cc1ccc(C(=O)Nc2ccccc2N)cc1 | 75 | nt | i
C[C@H]1CCCCO[C@H](CN(C)C(=O)Nc2ccc(C(F)(F)F)cc2)[C@@H](C)CN([C@@H](C)CO)C(=O)c2cc(NC(=O)Nc3ccc(F)cc3)ccc2O1 | nt | i | nt
C[C@H]1CN([C@@H](C)CO)C(=O)c2cccc(NC(=O)c3nc4ccccc4s3)c2O[C@H]1CN(C)C(=O)Nc1ccc(C(F)(F)F)cc1 | 79 | i | i
C[C@@H]1CN([C@@H](C)CO)C(=O)Cc2cc(NS(=O)(=O)c3ccc(Cl)cc3)ccc2O[C@H]1CN(C)Cc1ccc(Cl)c(Cl)c1 | nt | i | nt
C[C@H](CO)N1C[C@H](C)[C@@H](CN(C)Cc2ccc(C(F)(F)F)cc2)Oc2ccc(NS(=O)(=O)c3ccc(Cl)cc3)cc2C1=O | 71 | nt | i
C[C@H](CO)N1C[C@H](C)[C@@H](CN(C)S(=O)(=O)c2ccc(Oc3ccccc3)cc2)OCc2cnnn2CCCC1=O | 73 | i | nt
C[C@@H]1CN([C@H](C)CO)C(=O)c2cccc(NC(=O)c3ccncc3)c2O[C@@H]1CN(C)Cc1ccc(C(=O)O)cc1 | i | i | i
SMILES | T cruzi intra | A1 apoptosis 2 | INS-1E ATP HTS
C[C@@H]1CCCCO[C@H](CN(C)C(=O)Nc2ccc(F)cc2)[C@@H](C)CN([C@H](C)CO)C(=O)c2cc(NC(=O)Nc3ccc(C(F)(F)F)cc3)ccc2O1 | 62 | nt | i
O=C(N/N=C/c1ccccc1)c1ccccn1 | i | i | i
O=C(N/N=C/c1ccccc1Br)c1ccccn1 | i | i | i
C[C@@H]1CN([C@@H](C)CO)C(=O)Cc2cc(NS(=O)(=O)c3ccc(Cl)cc3)ccc2O[C@@H]1CN(C)Cc1ccccc1 | i | i | i
O=C(CCCCC(=O)N/N=C/c1cccnc1Cl)NO | i | nt | i
CN(C)CCCOc1ccc(/C=N/NC(=O)c2ccccn2)cc1 | i | i | i
C[C@H](CO)N1C[C@H](C)[C@H](CN(C)Cc2ccccc2)Oc2ccc(NC(=O)Nc3ccc(C(F)(F)F)cc3)cc2CC1=O | 66 | nt | i
C[C@@H]1CN([C@H](C)CO)C(=O)c2cc(NS(=O)(=O)c3ccccc3)ccc2O[C@H]1CN(C)Cc1ccc(C(=O)Nc2ccccc2N)cc1 | i | nt | i
C[C@H](CO)N1C[C@H](C)[C@H](CN(C)S(=O)(=O)c2ccc(Cl)cc2)Oc2c(NC(=O)c3ccc(-c4nccs4)cc3)cccc2C1=O | 63 | i | i
COc1ccc(S(=O)(=O)N(C)C[C@@H]2Oc3c(NC(=O)c4ccc(-c5nccs5)cc4)cccc3C(=O)N([C@H](C)CO)C[C@@H]2C)cc1 | 73.7 | i | i
C[C@@H]1CN([C@H](C)CO)C(=O)c2cccc(NS(=O)(=O)c3ccc(F)cc3)c2O[C@H]1CN(C)Cc1ccc(-c2ccccc2)cc1 | i | nt | i
C[C@@H]1CN([C@@H](C)CO)C(=O)Cc2cc(NS(=O)(=O)c3ccc(F)cc3)ccc2O[C@@H]1CN(C)Cc1ccc(-c2ccccc2)cc1 | 63.0 | i | i
COc1ccc(NC(=O)Nc2ccc3c(c2)CC(=O)N([C@H](C)CO)C[C@@H](C)[C@H](CN(C)Cc2ccc(Oc4ccccc4)cc2)O3)cc1 | i | nt | i
Cc1ccc(S(=O)(=O)Nc2cccc3c2O[C@@H](CN(C)S(=O)(=O)c2ccc(Cl)cc2)[C@@H](C)CN([C@H](C)CO)C3=O)cc1 | 58 | nt | i
